Source: PubChem BioAssay
MC4R antagonist – blocks human MC4R cAMP signaling | P32245 | MC4R-expressing cells, MTII-stimulated cAMP, LANCE TR-FRET | inhibition, % at 6.5 µM | hit rate 0.48% among 360,000 | AID 540295;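 active = inhibition above its plate's cutoff, the mean of tested wells on that plate plus 3 SD, cut at about 29% in these data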;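 note: 0% = Melanotan II alone and 100% = Melanotan II plus saturating MCL0020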
Target sequence (P32245 whole entry, looked up): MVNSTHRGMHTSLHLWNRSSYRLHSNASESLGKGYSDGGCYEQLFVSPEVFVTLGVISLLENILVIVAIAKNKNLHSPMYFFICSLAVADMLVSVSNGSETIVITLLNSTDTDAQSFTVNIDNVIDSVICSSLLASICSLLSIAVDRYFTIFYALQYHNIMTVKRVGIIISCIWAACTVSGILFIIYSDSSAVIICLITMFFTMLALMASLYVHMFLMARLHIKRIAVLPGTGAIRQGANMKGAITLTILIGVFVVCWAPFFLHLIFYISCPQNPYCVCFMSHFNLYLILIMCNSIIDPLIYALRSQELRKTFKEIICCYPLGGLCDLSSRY
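Assay system: U2OS-MC4R stable cell line; Also added: Melanotan II; Technique: Eu-cAMP/anti-cAMP TR-FRET, emission 671 nm; Times: 30-min compound, 1-h challenge, 1-h detection, room temperature.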
NTR1 agonist – activates human neurotensin receptor 1 | NTR1-U2OS beta-arrestin-GFP spot imaging, agonist mode | activation, % at 20 µM | hit rate 0.17% among 330,000 | AID 493036;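 active = activation at or above 40% of the spot to cytoplasm intensity ratio, with at least 20 cells analyzed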;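 note: 0% = DMSO without peptide and 100% = 100 nM NTR1 peptide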
NOD2-RIPK2 inh – inhibitors of human NOD2-RIPK2 interaction; O43353; CHO BLA complementation NOD2-RIPK2, CCF4 ratio; inhibition, % at 4.98 µM; hit rate 0.38% among 360,000; AID 624267; in the data active = inhibition above about 21%;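 note: 0% = vehicle only and 100% = reference blocker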
MC4R barr agon – agonists of human melanocortin 4 receptor (MC4R) beta-arrestin. U2OS MC4R beta-arrestin complementation, luminescence; percent of melanotan II response, DMSO zero. hit rate 0.98% among 360,000. activation, % at 8.9 µM. P32245;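 active = activation above a per-plate cutoff, the mean activation of sample wells on that plate plus 3 SD, cut at about 8% in these data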
TLR4 MyD88 comp – TLR4-MyD88 interaction inhibition in cells. O00206+Q99836. HeLa CL3-4 TLR4/MyD88 BLA complementation, FRET ratio. inhibition, % at 8.4 µM. hit rate 0.18% among 200,000. AID 861; in the data active = inhibition above about 25%;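 note: 0% = vehicle and 100% = reference inhibitor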
TLR9-MyD88 block – blocks human TLR9 binding to MyD88. Q9NR96+Q99836. AID 504734. CHO BLA complementation TLR9-MyD88, CCF4 FRET ratio. hit rate 0.21% among 340,000. inhibition, % at 4.98 µM;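 active = inhibition above the mean over all tested compounds plus 3 SD, cut at about 21% in these data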;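 note: 0% = DMSO only wells and 100% = clavulanate BLA inhibitor control wells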
MC4R barr ag – human MC4R beta-arrestin agonism confirmation. hit rate 31% among 2,400. U2OS MC4R beta-arrestin recruitment, luminescence; scaled DMSO 0%, Melanotan II 100%. shares compounds with MC4R barr agon. activation, % at 8.9 µM;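 active = mean activation across replicates above the hit cutoff set in the earlier primary screen, cut at about 8% in these data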
MOR DOR agonist – activates mu-delta opioid heterodimer, MC4R agonist counter-screen | shares compounds with MC4R barr agon | U2OS PathHunter beta-arrestin, beta-gal luminescence; percent of deltorphin B response, DMSO zero | activation, % at 9.2 µM | hit rate 5.8% among 2,400;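 active = mean activation across replicates exceeds the hit threshold derived in the earlier primary screen, cut at about 18% in these data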;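 note: 100% = deltorphin B at 0.9 µM final and 0% = DMSO alone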
Active calls of the source: *; x = no result given. Hits are enriched below; roughly 1.9% of the tested compounds scored in any of these assays.

SMILES | MC4R antagonist | NTR1 agonist | NOD2-RIPK2 inh | MC4R barr agon | TLR4 MyD88 comp | TLR9-MyD88 block | MC4R barr ag | MOR DOR agonist
CS(=O)(=O)N(CC(=O)NC1CCCCC1)Cc1ccc(F)cc1 | 19 | 0 | -16 | -2 | -11 | -1 | x | x
O=C(Nc1ccc(O)cc1)c1cc2ccccc2c(=O)s1 | 17 | 4 | 5 | 1 | 10 | 12 | x | x
CCCCNC(=O)C1(C)CCCCN1C(=O)c1cc(-c2ccccc2)cs1 (stereo not drawn) | 6 | x | -5 | 0 | x | x | x | x
Cc1cc(OC(C)C(=O)NCc2ccccn2)c2c(C)cc(=O)oc2c1 (stereo not drawn) | 13 | 1 | -3 | 1 | x | -18 | x | x
O=C(NC(=S)Nc1ccc2c(c1)OCO2)c1ccc(Cl)cc1 | -6 | 5 | 14 | 11* | -23 | 0 | 1 | 3
N#Cc1c(-c2ccco2)cc(C2CC2)nc1SCC(=O)c1ccccc1 | 1 | 3 | 4 | 18* | -7 | -2 | 8 | 4
CC(=O)c1ccc2c(c1)Cc1cc(C(C)=O)ccc1-2 | -5 | 0 | 6 | 14* | -2 | 3 | -1 | 8
Cc1ccc(NC(=O)CCN2C(=O)c3cccc4cccc(c34)C2=O)cc1 | 5 | 2 | -13 | 19* | 7 | 3 | 3 | 8
O=C(CCCCCn1c(=S)[nH]c2ccc(N3CCOCC3)cc2c1=O)NCCc1ccccc1 | 4 | 3 | -4 | 18* | 5 | 3 | 0 | 18*
C=CCC[C@H](Cc1ccc(F)cc1)C(=O)OC[C@H](Cc1c[nH]c2ccccc12)NC(=O)[C@H](CC=C)CC(=O)N[C@H](CO)Cc1ccccc1 | 19 | 2 | -6 | 11* | x | -4 | 2 | 5
Cc1ccc(C(=O)Nc2ccc(N3CCCCC3)cc2)cc1 | 4 | 1 | -16 | 5 | x | 8 | x | x
CCC(=O)Nc1sc(C(=O)Nc2ccccc2OC)c(C)c1C(=O)OC | 5 | 4 | -3 | 11* | 2 | 2 | 3 | 3
O=C(COc1ccc(Cl)cc1)Nc1ccccc1C(=O)NCc1ccco1 | -5 | 13 | -2 | 6 | -3 | -8 | x | x
COc1ccccc1NS(=O)(=O)c1ccc(NC(=O)c2[nH]nc(OC)c2[N+](=O)[O-])cc1 | 5 | 1 | -9 | -1 | x | -9 | x | x
CCCN(CCC)CCNC(=O)c1cc2c(-c3ccc(Cl)cc3)nn(C)c2s1 | -2 | 13 | 1 | 11* | x | 3 | 9.0* | 9
Cc1cc2nc(NCCCO)n(CC(=O)c3cc(C(C)(C)C)c(O)c(C(C)(C)C)c3)c2cc1C | 7 | 26 | 11 | 13* | x | 6 | 6 | 11
Cc1ccc([N+](=O)[O-])cc1NC(=O)c1ccc(CSc2ccccc2)cc1 | 5 | -1 | -5 | 14* | 0 | -3 | 7 | 4
O=C(c1ccco1)N1CCN(c2ncnc3sc4c(c23)CCC4)CC1 | 0 | 4 | -12 | 0 | 5 | -1 | x | x
COc1cccc(Nc2nc(C(N)Cc3ccc(C(F)(F)F)cc3)cs2)n1 (stereo not drawn) | -6 | x | 6 | 12* | x | x | 5 | 11
CC(C)N(C(=O)[C@H]1C[C@H](CC(=O)NCc2ccco2)C(=O)N2CCc3c([nH]c4ccc(Cl)cc34)[C@]12C)C(C)C | 2 | 3 | 13 | 3 | x | -3 | x | x
O=c1[nH]cc(CCc2ccccc2)c(=O)[nH]1 | 2 | x | 6 | 0 | x | 3 | x | x
COc1ccccc1C1CC(=O)Nc2c1c(=O)n(C)c(=O)n2C (stereo not drawn) | 2 | -1 | -10 | 0 | 4 | -5 | x | x
CCOC(=O)Cc1ccc(Nc2nc3cc(-c4sccc4C)sc3c(=O)n2C)cc1 | -7 | x | -9 | 14* | x | x | 1 | 4
NS(=O)(=O)c1ccc(CNC(=O)c2cc(-c3cccnc3)nc3ccc(Cl)cc23)cc1 | 1 | 4 | 5 | -1 | x | -1 | x | x
Cc1cc(-n2nnc3ccccc32)nc2ccccc12 | -3 | 7 | -9 | 18* | 8 | -4 | -1 | 2
SMILES | MC4R antagonist | NTR1 agonist | NOD2-RIPK2 inh | MC4R barr agon | TLR4 MyD88 comp | TLR9-MyD88 block | MC4R barr ag | MOR DOR agonist
COc1ccc(Nc2nc(N)c([N+](=O)[O-])c(NCCO)n2)cc1 | 0 | -2 | -1 | 0 | x | x | x | x
CC1CCN(CC(=O)Nc2ccc(S(=O)(=O)N3CCC(C)CC3)cc2)CC1 | 16 | 3 | -11 | 2 | x | 7 | x | x
Cc1cc(C(=O)Nc2sc3c(c2C#N)CCCCC3)cs1 | 9 | 13 | -18 | 14* | 8 | 0 | -2 | 3
O=C(NC1CCSc2ccccc21)c1cc([N+](=O)[O-])ccc1N1CCOCC1 (stereo not drawn) | 5 | 0 | -16 | -1 | x | 1 | x | x
Cc1cc(NC(=O)CCCOc2ccc(Cl)cc2Cl)no1 | 14 | -1 | 1 | 17* | 0 | 2 | 3 | 2
CCOc1ccc2nc(NC(=O)CSc3nc4cccnc4n3C)sc2c1 | 3 | 2 | 1 | 16* | -6 | 6 | 8.9* | 7
COc1ccc(/C=C/C(=O)c2ccccc2)c(OC)c1 | 3 | 0 | -6 | 0 | 2 | 3 | x | x
COc1cc2c(cc1OC)C(C1C(=O)CC(C)CC1=O)N(C(=O)CCl)CC2 (stereo not drawn) | 9 | 0 | -8 | -2 | 13 | -3 | x | x
Cc1cccc(C(=O)OCC(=O)NC(=O)NCc2ccccc2)c1 | 1 | -1 | 6 | 1 | x | 2 | x | x
COC(=O)COc1cc(Cl)c(C=O)cc1OC | -2 | 0 | -9 | 0 | 0 | 0 | x | x
O=C(Oc1ccc(-c2cnc3ccccc3n2)cc1)c1ccco1 | -8 | 0 | 6 | 18* | -7 | 5 | -3 | 3
O=S(=O)(c1ccc(F)cc1)N1CCN(c2ccc(-c3ccccc3)nn2)CC1 | 9 | -1 | 0 | -2 | -2 | 2 | x | x
Cc1cc(C(=O)N/N=C/c2cc(Br)ccc2OC(=O)c2ccccc2)n[nH]1 | -1 | 6 | 7 | 17* | 3 | 2 | 3 | 7
COc1ccc(-c2nnc(SCC(=O)Nc3cccc(Cl)c3)o2)cc1 | -5 | -2 | 2 | 16* | -12 | -11 | 3 | 9
